Assay [1] is described as follows: S. cerevisiae growth inhibition in permissive medium (OD615), pilot counter-assay for S. cerevisiae lifespan shortening project, permissive growth control (AID 705;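 active means growth inhibition above 25% in both replicates, a cutoff set 3 SD above the mean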). The conditions noted are these: OD615, 24 h, at 10 µM, hits give high values. The essentials:
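System: Engineered DeaD yeast | Buffer or medium: SC raffinose/galactose permissive medium | Doses: 10 µM single dose, 0.25% DMSO | Times: 24 h exposure, 30 °C | Measured by: OD615 turbidity read | Read-out: Yeast growth inhibition indicated by reduced 24 h OD615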

Assay [2] can be described thus: S. cerevisiae growth inhibition in restrictive medium, OD615, pilot screen, restrictive growth control, yeast lifespan reduction project (AID 706;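 active means growth inhibition above a set limit, 3 SD over mean compound inhibition, in both replicates, cut at about 43% in these data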;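 further: modified DeaD lifespan yeast strain shifted to restrictive glucose medium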). To be noted: OD615, 48 h, at 10 µM, hits give high values. The essentials: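 Assay system: engineered S. cerevisiae DeaD strain; Buffer or medium: CSMM-D glucose medium; Dosing: 10 µM compound, 0.25% DMSO; Times: cell pre-growth 4 h, compound exposure 48 h, 30 °C; Detection: absorbance (optical density) measured at 615 nm.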

Assay [3] is described as follows: doxorubicin toxicity protection in MRP-1 cells – H69AR cells, CellTiter-Glo, duplicate, MRP-1 activator project, pilot screen (AID 807;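 active means viability increase at or above a cutoff of the median across tested compounds plus 3 SD, cut at about 8.5% in these data, passing the limit was not always enough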;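 further: compound pretreatment 18-22 h then 72 h combined with doxorubicin; 0% = doxorubicin alone and 100% = vehicle without doxorubicin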). To be noted: H69AR viability with doxorubicin, CellTiter-Glo luminescence; at 10 µM; hits give high values. A general note: ATP-based viability assays read luminescence as a measure of living cells.
A short description of assay [4]: viability of HCT116 without oncogenic beta-catenin – human colon tumor cells, pilot screen (AID 823).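 Further: 0% = wells killed by 20 µM Hyamine and 100% = untreated DMSO cell wells.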 To be noted: HCT116 beta-catenin knockout viability, CellTiter-Glo, 60 h; at 10 µM; hits give low values.
Assay [5] in a line: viability of PTEN-null HCT116 cells – cell-based, HCT116 clonal line, CellTiter-Glo, pilot screen (AID 824;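 active means viability at or below 27.92% in each of two runs, the all-compound median minus 4 SD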;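 further: 0% = 20 µM Hyamine control and 100% = vehicle cell control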). The conditions noted are these: HCT116 PTEN-deleted viability, 60 h, at 10 µM, hits give low values.
Assay [6] can be described thus: RAM pathway blockade in budding yeast – dse1pr::URA3 reporter, 5-FOA selection, pilot screen (AID 869;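 active means inhibition over a set limit, the all-compound mean plus 3 SD, in both replicate runs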;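 further: 0% = DMSO wells with no growth and 100% = 10 µM 1-NA-PP1 with full growth; RAM network block rescues cells from 5-FOA so hits raise OD615 growth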). To be noted: S. cerevisiae dse1pr::URA3 5-FOA growth, OD615, 2 d; at 10 µM; hits give high values; strain carries analog-sensitive mutant Cbk1 kinase.
The nature of assay [7]: RAM signaling pathway blockade in yeast – S. cerevisiae, Pdr1DBD-CYC8 efflux-inhibited sensitized strain, primary screen (AID 1298;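 active means RAM network inhibition above 8.4% in each of two replicates, 3 SD over the compound average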;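 further: 0% = DMSO untreated cells without growth and 100% = 10 µM 1-NA-PP1 full growth; higher means more yeast growth rescued from 5-FOA killing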). The conditions noted are these: S. cerevisiae cbk1-as DSE1-URA3 strain, 5-FOA growth OD615, 2 d; at 50 µM; hits give high values.

Values without a mark were called inactive. Records with an inconclusive call do not appear. Calls of active or inactive are those of the source.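 How the source made its calls, unless noted: active means cell viability at or below a set limit in both duplicate runs, the limit being the all-compound median minus 4 SD (cut at about 23% in these data, passing the limit was not always enough); inconclusive means no clear call, values can overlap the other calls; inactive means the rest.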

From PubChem BioAssay come the findings set out here.

The viability is a read-out of living cells in per cent, often relative to untreated cells. For orientation: inhibition means how much of the control response was suppressed.

Regarding `CCOc1ccccc1CNC(=O)c1cc2occc2n1C`, the results for the growth inhibition in assay [1] and in assay [2] were 1.53% and 5.16%, respectively. Also, the viability increase in assay [3] is 1.21%. For the same compound, the viability in assay [4] was 95.2%; in assay [5], 87.4%. For the same compound, the inhibition in assay [6] was 1.74%. Further, the RAM network inhibition in assay [7] is 3.98%.
Consider `Cc1ccc2oc3c(c(=O)c2c1)C(c1cccc(O)c1)N(c1ccccn1)C3=O` (stereo unspecified), for which the values for the growth inhibition in assay [1] and in assay [2] were -2.51% and -0.22%, respectively. Further, the viability increase in assay [3] is -2.59%. The viability in assay [4] is 79.4%; in assay [5], 68.2%. For the same compound, the inhibition in assay [6] was 1.81%. For the same compound, in assay [7], the RAM network inhibition was 4.84%.
For `CCCC1(C(=O)O)NC(c2ccccc2O)C2C(=O)N(Cc3ccccc3)C(=O)C21` (stereo unspecified), the results for the growth inhibition in assay [1] and in assay [2] were 7.11% and 6.84%, respectively. In addition, the viability increase in assay [3] was -1.02%. In addition, the viability is 97.5% in assay [4] and 90.8% in assay [5]. The inhibition in assay [6] was 0.45%. In assay [7], the RAM network inhibition was 0.88%.
For `COc1ccc(Nc2nc(N)nc(CN3CCc4ccccc4C3)n2)cc1`, the growth inhibition in assay [1] was -5.29%; in assay [2], -14.9%. Also, the viability increase in assay [3] was -5.38%. Also, the viability was 44.7% in assay [4] and 48.4% in assay [5]. Besides, in assay [6], the inhibition was 0.725%. Also, the RAM network inhibition in assay [7] is 4.84%.
On to `Cc1ccc(CC(=O)N2CCC(c3nc4c(nnn4Cc4ccccc4)c(=O)[nH]3)CC2)cc1`, for which the growth inhibition was -10.5% in assay [1] and -7.38% in assay [2]. In addition, the viability increase in assay [3] is -1.07%. Besides, the viability was 76.9% in assay [4] and 78.9% in assay [5]. For the same compound, in assay [6], the inhibition was 0.71%. Further, the RAM network inhibition in assay [7] is 3%.
Consider `Cc1cc(C)cc(OCC(=O)Nc2cccc(-c3nc4ncccc4o3)c2)c1`, for which the growth inhibition is -7.77% in assay [1] and -1.93% in assay [2]. The viability increase in assay [3] is -1.93%. For the same compound, the viability in assay [4] is 65.4%; in assay [5] it was 59.7%. For the same compound, in assay [6], the inhibition is 3.17%. Also, in assay [7], the RAM network inhibition is 6.74%.
Regarding `COc1cccc(-c2nnc3n2N=C(C(C)(C)C)CS3)c1`, the figures for the growth inhibition in assay [1] and in assay [2] were -5.97% and -16.3%, respectively. Besides, in assay [3], the viability increase is -4.18%. For the same compound, the viability is 5.81% (active) in assay [4] and 5.52% (active) in assay [5]. Besides, in assay [6], the inhibition is 0.79%. Moreover, the RAM network inhibition in assay [7] was 2.49%.
Regarding `O=C1c2oc3ccc(F)cc3c(=O)c2C(c2cccc(O)c2)N1CCCN1CCOCC1` (stereo unspecified), the figures for the growth inhibition in assay [1] and in assay [2] were -6.24% and -8.16%, respectively. For the same compound, the viability increase in assay [3] is 0.39%. In addition, the viability is 99% in assay [4] and 96.2% in assay [5]. Moreover, the inhibition in assay [6] was 0.63%. Also, the RAM network inhibition in assay [7] was 0.27%.
Turning to `O=C(CSc1nnc(Cc2cc(=O)[nH]c(=O)[nH]2)n1-c1ccc(Cl)cc1)NC1CCCC1`, the growth inhibition in assay [1] is -14.1%; in assay [2], -17.7%. For the same compound, the viability increase in assay [3] was -0.76%. In addition, the viability in assay [4] is 108%; in assay [5] it was 104%. Moreover, in assay [6], the inhibition was 1.92%. The RAM network inhibition in assay [7] was 0.32%.
`COc1ccc(-c2nc(CS(=O)(=O)CC(=O)Nc3ccc(Cl)cc3)c(C)o2)cc1`: the results for the growth inhibition in assay [1] and in assay [2] were -8.75% and -7.49%, respectively. Further, the viability increase in assay [3] was -2.64%. The viability in assay [4] was 48.5%; in assay [5], 49.6%. Moreover, the inhibition in assay [6] was 2.77%. Further, the RAM network inhibition in assay [7] is 3.02%.
Consider `CCOC(=O)c1cnc2ccc(C(=O)OC)cc2c1NCCN1CCOCC1`, for which the growth inhibition in assay [1] is -6.57%; in assay [2] it was -2.95%. Moreover, the viability increase in assay [3] is -4.73%. Moreover, the viability is 86.6% in assay [4] and 92.1% in assay [5]. For the same compound, the inhibition in assay [6] is 2.41%. Further, the RAM network inhibition in assay [7] was 2.6%.
As for `COCCCN(C(=O)Nc1ccc(C)c(C)c1)C(C)c1ccccn1` (stereo unspecified), the growth inhibition in assay [1] is 2.01%; in assay [2] it was 11.8%. In assay [3], the viability increase was -1.65%. Moreover, the viability in assay [4] was 102%; in assay [5], 89.8%. Further, in assay [6], the inhibition was 2.15%. Moreover, the RAM network inhibition in assay [7] is 5.96%.
For the compound `O=C(Nc1ccc(F)cc1F)N1CCN(c2ncccn2)CC1`, the growth inhibition was -14.8% in assay [1] and -26.3% in assay [2]. In assay [3], the viability increase was -0.19%. For the same compound, the viability in assay [4] was 106%; in assay [5], 100%. Moreover, the inhibition in assay [6] was 1.76%. In assay [7], the RAM network inhibition is 3.24%.
Consider `C=CCSC1=C(C#N)C(c2ccc(OCC)cc2)CC(=O)N1` (stereo unspecified), for which the growth inhibition in assay [1] was -11.9%; in assay [2], 15.4%. In addition, the viability increase in assay [3] was -1.8%. The viability in assay [4] is 94.5%; in assay [5] it was 88.2%. In addition, the inhibition in assay [6] is 1.47%. Moreover, the RAM network inhibition in assay [7] was 4.8%.
In the case of `Cc1cccc(N=C2NC(=O)/C(=C3/C(=O)N(C)c4ccccc43)S2)c1C`, the values for the growth inhibition in assay [1] and in assay [2] were -18.4% and -15.6%, respectively. In addition, in assay [3], the viability increase is -7.01%. In addition, the viability in assay [4] was 95.5%; in assay [5], 91.1%. For the same compound, the inhibition in assay [6] was 2.91%. The RAM network inhibition in assay [7] is 1.77%.
Consider `COCCN(C(=O)Nc1ccccc1)C(C)c1cccnc1` (stereo unspecified), for which the figures for the growth inhibition in assay [1] and in assay [2] were 9.6% and -1.42%, respectively. Further, the viability increase in assay [3] is -2.41%. Further, the viability in assay [4] was 93.5%; in assay [5], 97.5%. The inhibition in assay [6] was 1.54%. Further, the RAM network inhibition in assay [7] is -1.08%.
Turning to `CCn1cc(C2=NC(C(C)C)CO2)c2ccccc21` (stereo unspecified), the results for the growth inhibition in assay [1] and in assay [2] were -12% and -6.49%, respectively. Besides, the viability increase in assay [3] is -2.74%. The viability was 99.2% in assay [4] and 95.9% in assay [5]. In assay [6], the inhibition was 1.54%. Also, the RAM network inhibition in assay [7] is 2.06%.
As to `CCOC(=O)c1ccc(NC(=O)CN2C(=O)CSC2=O)cc1`, the growth inhibition is -1.29% in assay [1] and -0.27% in assay [2]. In assay [3], the viability increase was 1.63%. The viability was 95.7% in assay [4] and 103% in assay [5]. The inhibition in assay [6] is 3.08%. In addition, in assay [7], the RAM network inhibition is 4.03%.
